Measured values: PubChem BioAssay AID493091 (Sanford-Burnham Center for Chemical Genomics, 2011)
Screen size: about 340,000 compounds; about 3,000 (0.88%) were called active. This excerpt belongs to a sample that is enriched for actives. Values without a mark were called inactive.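 How the source made its calls: active means inhibition above about 50% at 20 µM (limit read from the data); inactive means the rest.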

Each compound was assayed against Carboxy-terminal domain RNA polymerase II polypeptide A small phosphatase 1 (Homo sapiens) (UniProt Q9GZU7) (assay: inhibition of human SCP1 dephosphorylation activity – biochemical, colorimetric, uHTS, primary screen (AID 493091;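 further: plate controls were DMSO wells with enzyme for no effect and wells lacking enzyme for full effect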)). Settings: Recombinant Scp1, phosphopeptide, malachite green phosphate absorbance; at 20 µM; stronger effect = higher value.
Sequence of Carboxy-terminal domain RNA polymerase II polypeptide A small phosphatase 1 (Homo sapiens) (Q9GZU7 76-261 limits assumed): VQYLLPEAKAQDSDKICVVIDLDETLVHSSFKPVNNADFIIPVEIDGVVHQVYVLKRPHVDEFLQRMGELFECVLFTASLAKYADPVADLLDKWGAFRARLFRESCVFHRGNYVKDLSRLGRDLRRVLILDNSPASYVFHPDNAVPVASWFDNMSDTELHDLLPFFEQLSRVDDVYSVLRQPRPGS
Method in brief: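 Assay system: SCP-1 catalytic fragment, aa 76-261 | Buffer or medium: Tris acetate buffer pH 5.5 with MgCl2 and Tween-20 | Compound: One concentration, 20 µM, with 1.0% DMSO | Also added: Phospho 17-mer peptide substrate | Signal: Absorbance at 630 nm | Incubation: 45 min enzyme reaction at room temperature | Measure: % inhibition of SCP-1 phosphate liberation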

Row | Structure (SMILES) | inhibition
1 | N#CC1=C(SCc2ccccc2)NC(=O)C(C#N)C12CCCC2 (centres undefined) | 68.9% (active)
2 | Cc1ccc(NC(=O)COc2coc(CN3CCc4ccccc4C3)cc2=O)cc1Cl | 5.58%
3 | O=C(Nc1ccc(Cl)cc1)C1c2cccc[n+]2CC(=O)N1Cc1ccc2c(c1)OCO2 (centres undefined) | 39.5%
4 | CCOc1ccc(NC(=O)c2ccc(NC(=O)COC(=O)c3ccc(NC(=O)CC#N)cc3)cc2)cc1 | 85.9% (active)
5 | Cc1ccsc1-c1nc(CSCC(=O)NCCN2CCCC2)c(C)o1 | -6.12%
6 | C[C@H](CO)N1C[C@H](C)[C@@H](CN(C)S(=O)(=O)c2ccc(F)cc2)Oc2ccc(NC(=O)CCC(F)(F)F)cc2C1=O | -5.81%
7 | O=C(NN=Cc1ccccc1)c1ccccc1 | -6.69%
8 | NS(=O)(=O)c1cccc(NC(=O)COC(=O)/C=C/c2ccco2)c1 | 26.2%
9 | CCCOc1ccc(C(=O)C(CCC(CNCC)C(=O)c2ccc(OCCC)cc2)CNCC)cc1 (centres undefined) | 10.4%
10 | O=C(CCc1ccc(S(=O)(=O)N2CCOCC2)cc1)Nc1ccc2ccccc2c1 | -11.8%
11 | COc1ccccc1OCCCCCCN1CCN(C)CC1 | -4.32%
12 | CC1CCCCC1NC(=O)C1CCCN1S(=O)(=O)c1cccc2nsnc12 (centres undefined) | -9.08%
13 | C=CCc1cccc(/C=N/NC(=O)COc2ccc(-n3cnnn3)cc2)c1O | -8.78%
14 | CCCCNC(=O)CCn1nc(-c2ccc(Cl)cc2)ccc1=O | 6.19%
15 | Cn1c2c(c(=O)n(C)c1=O)C(c1cccc(F)c1)C(C#N)=C(N)O2 (centres undefined) | -7.3%
16 | CC(=O)c1ccc(N2CCN(C(=O)c3ccc(Cl)c(S(=O)(=O)NC4CC4)c3)CC2)c(F)c1 | -5.7%
17 | CN(CC(=O)NCCc1ccccn1)S(=O)(=O)c1ccc(Cl)cc1 | -6.06%
18 | O=C(CN1CCN(S(=O)(=O)/C=C/c2ccccc2)CC1)NC(=O)NCc1ccco1 | 52.3% (active)
19 | O=C(NCc1cccc(Cl)c1)C1CCN(c2nnc(N3CCCC3=O)s2)CC1 | -6.55%
20 | O=C(CN1CCN(c2ccc(Cl)cc2)CC1)c1ccccc1 | 52% (active)
21 | COc1ccc(/C(O)=C2/C(=O)C(=O)N(c3nc(C)c(C)s3)C2c2ccco2)cc1 (centres undefined) | -0.42%
22 | O=C(CNC(=O)C(c1ccccc1)c1ccccc1)N/N=C\c1ccc2c(c1)OCO2 | 59.5% (active)
23 | COc1c(Br)cc2c(C)c(C(=O)N3CCOCC3)oc2c1Br | -4.18%
24 | COc1ccccc1NC(=O)c1ccc(N2CC3CC(C2)c2cccc(=O)n2C3)c(NC(=O)c2cccnc2)c1 (centres undefined) | -3.99%

Row | Structure (SMILES) | inhibition
25 | Cc1cccc(N=Nc2c(O)[nH]c3ccc(F)cc23)c1 | -10.6%
26 | Cc1ccc(NC(=O)C(=O)NCc2ccco2)c(C)c1 | -2.49%
27 | Cc1ncn2cc(-c3ccc(Cl)cc3Cl)[nH]c(=O)c12 | -6.56%
28 | Cc1ccc(N=Cc2c(O)n(-c3nccs3)c(=O)c3ccccc23)c(C)c1 | 51.3% (active)
29 | CC(=O)N1CCN(C(=O)c2cc(-c3ccc(C)o3)nc3ccccc23)CC1 | -8.9%
30 | CCCc1nc(-c2cc3cc(C)ccc3[nH]c2=O)no1 | 65.2% (active)
31 | C/C=C(/C)C(=O)Nc1cccc(C2=NOC3(C2)C[C@@H](C(N)=O)N(C(=O)C2(C)CC2)C3)c1 (some centres undefined) | -2.33%
32 | Cc1cc(=O)[nH]c(N/N=C/c2c(C)nn(-c3ccccc3Cl)c2Cl)n1 | -253%
33 | c1ccc(CSc2nnc(-c3ccco3)c(-c3ccco3)n2)cc1 | 79.2% (active)
34 | Cc1c(C)c2ccc(OCC(=O)N3CCC(C(=O)O)CC3)c(C)c2oc1=O | 1.4%
35 | O=c1c2ccccc2oc2nc(C3CCCCC3)n(Cc3ccco3)c(=O)c12 | -2.2%
36 | CCOC(=O)C(=Cc1ccccc1OC)C(=O)OCC | -0.82%
37 | O=C(CNCc1cccs1)Nc1cc(S(=O)(=O)N2CCCC2)ccc1Cl | 1.26%
38 | O=c1c(-c2ccccc2)cnc2n1CCS2 | -9.56%
39 | O=C(COC(=O)C12CC3CC(CC(C3)C1)C2)NCc1ccco1 | 11.5%
40 | Cc1nnc2n1N=C(c1ccc3c(c1)NC(=O)CO3)CS2 | -2.49%
41 | Cc1ccn2c(=O)nc(SCC(=O)NCc3ccc4c(c3)OCO4)nc2c1 | 73.6% (active)
42 | COC(=O)c1sccc1NC(=O)CSc1ccccc1NS(=O)(=O)c1cc(Cl)ccc1Cl | -13.4%
43 | Cc1ccc(C(=O)COC(=O)CCN2C(=O)C3C4CC(C(Br)C4Br)C3C2=O)cc1 (centres undefined) | -7.42%
44 | O=C(Nc1cccc(F)c1)c1cc(-c2ccco2)nc2ccccc12 | 57.4% (active)
45 | CC1CC(C)CN(C/C=C/c2ccccc2[N+](=O)[O-])C1 (centres undefined) | -6.48%
46 | CN(C)S(=O)(=O)c1cc(NC(=O)CN2C(=O)NC3(CCCc4ccccc43)C2=O)ccc1Cl (centres undefined) | -6.5%
47 | O=C(CNC(=O)c1ccc(Br)o1)Nc1ccccc1 | -5.1%
48 | Cc1ccc(N2C(=O)N3[C@@H]4c5ccccc5OC[C@@H]4[C@@H](c4ccccc4)[C@@]3(C)C2=O)cc1 | -17.6%

Row | Structure (SMILES) | inhibition
49 | COc1ccccc1/C=C/C(=O)OCC(=O)NC1CCCCCC1 | -7.74%
50 | O=C(N/C(=C\c1ccc(F)cc1)C(=O)N1CCCCCC1)c1ccccc1 | -0.73%
51 | O=C(c1cc(S(=O)(=O)N2CCOCC2)ccc1Cl)N1CCOCC1 | -9.49%
52 | CCCc1nc2c(c(=O)c3ccccc3n2C)c(=O)n1C1CCCCCC1 | 2.39%
53 | Cc1ccc(C2(C)NC(=O)N(CC(=O)Nc3ccccc3C(=O)N3CCCCC3)C2=O)cc1 (centres undefined) | 65.5% (active)
54 | CCOC(=O)C1CCCN(C(=O)CN(c2ccc(OC)cc2)S(=O)(=O)c2c(C)noc2C)C1 (centres undefined) | 57.4% (active)
55 | O=C(Cn1cc(/C=N/NC(=O)c2cccc(C(F)(F)F)c2)c2ccccc21)Nc1ccc(F)cc1 | 90.8% (active)
56 | O=C(COC(=O)c1cccnc1Cl)NC12CC3CC(CC(C3)C1)C2 | -2.71%
57 | Cc1ccc(CCNC(=O)c2ccc3nc4ccccc4c(=O)n3c2)cc1 | 60.3% (active)
58 | COc1ccccc1/C=C/C=N/NC(=O)CN1CCN(Cc2ccccc2)CC1 | -7.3%
59 | Cc1ccc(N2C(=O)CC(Nc3cccc4ccccc34)C2=O)cc1 (centres undefined) | -3.84%
60 | CCOC(=O)c1cnn(Cc2ccccc2Cl)c1N | -4.87%
61 | CCN(CC)CCN(C(=O)c1cccc([N+](=O)[O-])c1)c1nc2ccc(OC)cc2s1 | -1.97%
62 | Cc1cccc(NC(=O)CSc2nc3c(c(=O)[nH]2)CCC3)c1C | -1.16%
63 | Cc1ccc(-c2nnc(CN3CCN(C)CC3)o2)cc1 | -6%
64 | CCCCSc1nnc(-c2ccc(C)cc2)o1 | 81.5% (active)
65 | Cc1ccc(CNC(=O)C(=O)c2cn(CC(=O)N3CCCC3)c3ccccc23)cc1 | -10.2%
66 | COc1ccc(C2C3=C(OC(C)=O)c4ccccc4C3=Nc3c2c(=O)n(C)c(=O)n3C)cc1 (centres undefined) | -10.3%
67 | O=C(Cc1ccc([N+](=O)[O-])cc1)N/N=C/c1ccco1 | -11.8%
68 | COc1ccccc1N1CCN(C(=O)c2cc(=O)c3cc(C)cc(C)c3o2)CC1 | -7.13%
69 | COCCCn1c(SCC(=O)NC2CCCC2)nnc1-c1ccccc1 | -9.75%
70 | CCC(C)N1CC(=O)N2Cc3[nH]c4ccccc4c3C[C@H]2C1=O (some centres undefined) | -3.96%
71 | O=C(CCNC(=O)c1ccccc1)NN=Cc1ccc(Br)o1 | 70.2% (active)
72 | CCNc1nc(NC(C)C)nc(OCCOC(=O)c2ccccc2)n1 | 2.19%

Row | Structure (SMILES) | inhibition
73 | CC(=O)N1Cc2ccccc2CC1C(=O)O (centres undefined) | 12.9%
74 | COc1ccc(C(=O)COC(=O)CNC(=O)c2cccs2)cc1Br | -0.77%
75 | Cc1ccc(C)c(NC(=S)NNC(=S)Nc2ccc(C(C)C)cc2)c1 | 3.22%
76 | COC(=O)c1ccccc1NC(=O)C1(S(=O)(=O)c2ccc(Cl)cc2)CC1 | 82.2% (active)
77 | CCN(Cc1cc2cc(C)ccc2[nH]c1=O)S(=O)(=O)c1ccccc1 | -4.68%
78 | Cc1ccc(C(=O)N/N=C/c2cccc3ccccc23)cn1 | 0.35%
79 | Cc1ccccc1NC(=O)CN1C(=O)N/C(=C\c2cccn2-c2cccc(C(=O)O)c2)C1=O | 65.5% (active)
80 | COc1ccc(C(=O)N(Cc2ccccc2)c2ccc(C)cc2)cc1S(=O)(=O)N1CCOCC1 | -6.19%
81 | Cc1c(CCC(=O)O)c(=O)oc2cc(OCc3ccc(Br)cc3)ccc12 | 53.3% (active)
82 | CCOc1ccc(OCC)c(NC(=O)CN(C)S(=O)(=O)c2cccc3nsnc23)c1 | -5.95%
83 | Cc1ccc(SCC(=O)NC(=O)NCc2ccco2)c(C)c1 | 70% (active)
84 | O=C(C1CCC1)N1CCN(c2ccccc2)CC1 | -5.05%
85 | Cc1ccccc1CSc1nnc(-c2ccccn2)n1N | -3.67%
86 | CN(Cc1ccccc1)C(=O)c1ccc(NC2=NC3CS(=O)(=O)CC3S2)cc1 (centres undefined) | -3.86%
87 | CCC(=O)N(CCc1ccccc1)Cc1cc2cc(C)ccc2[nH]c1=O | -1.18%
88 | CCC(=O)Nc1ccccc1N1CCN(S(C)(=O)=O)CC1 | 53.6% (active)
89 | CCOC(=O)C1CCCN(C(=O)c2ccc(CS(=O)(=O)c3ccc(Br)cc3)o2)C1 (centres undefined) | 5.99%
90 | C#CCOCCOCCOCCNc1nc(N2CCN(C(=O)C([C@@H](C)O)n3cc([C@@H](N)CCCCN)nn3)CC2)nc(N2CCN(C(=O)[C@H](CCCCN)n3cc(CN)nn3)CC2)n1 (some centres undefined) | -0.3%
91 | O=C(OCC(=O)N1CCN(C(=O)c2ccco2)CC1)c1ccc(Cl)c(Cl)c1 | -3.89%
92 | COc1ccc(Cl)cc1C=CC=Nc1ccc(S(N)(=O)=O)cc1 | -0.31%
93 | O=C(CSc1ncn[nH]1)NCc1ccc2c(c1)OCO2 | -1.73%
94 | COc1ccccc1N1CCN(CC(=O)NC(=O)NCc2ccco2)CC1 | -8.28%
